Measured values taken from ChEMBL document CHEMBL4311980, “Discovery of 2-isoxazol-3-yl-acetamide analogues as heat shock protein 90 (HSP90) inhibitors with significant anti-HIV activity” (Eur J Med Chem, 2019).
Activity calls are given as the source filed them. No cut-off for these calls is given here.

Key:
[1] = Cytotoxicity against human TZM-bl cells assessed as maximum non-cytotoxic concentration after 48 hrs by MTT assay; type: cell-based; conditions: read-out: MNCC
Outline: (§1)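 Cells were seeded at 25,000/well in complete medium with compound at different concentrations, with untreated and DMSO controls, and incubated 48 h. MTT (5 mg/mL stock) was added for 4 h at 37 °C in the dark. Formazan was dissolved in isopropanol and A570 read. CC50 and highest non-cytotoxic concentration were derived from this assay.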

[2] = tested on: Human immunodeficiency virus 1; assay: Antiviral activity against HIV-1 NL4-3 infected in human TZM-bl cells assessed as reduction in viral replication at 1000 nM measured at 48 hrs post-infection by steady-glo reporter gene assay relative to control; type: functional; conditions: Human immunodeficiency virus 1, NL4-3, TZM-bl
Outline: (§2)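 TZM-bl cells (0.15×10^6/well) were infected with 0.5 MOI HIV-1 NL4-3 12 h after seeding and treated at the highest non-cytotoxic concentration, which was set by MTT assay. At 48 h post-infection, cells were lysed and mixed 1:1 with Steady-Glo substrate, and luminescence was read.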

[3] = Cytotoxicity against human CEM-GFP cells assessed as reduction in cell viability after 48 hrs by MTT assay; type: cell-based; outline: as §1
[4] = tested on: Human immunodeficiency virus 1; assay: Antiviral activity against HIV-1 NL4-3 infected in human CEM-GFP cells assessed as suppression of viral replication by measuring reduction in p24 level measured at 72 hrs post-infection by ELISA; type: functional, organism-based; conditions: Human immunodeficiency virus 1, NL4-3, CEM-GFP
Outline: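 Cells were incubated with 0.5 MOI virus in the presence of polybrene at 37 °C for 4 h with intermittent mixing, then washed and plated in complete RPMI-1640. Compound added at different concentrations, with untreated and DMSO controls. PBMC were PHA-activated. Supernatant p24 measured by capture ELISA (A450) at 72 h. % inhibition calculated relative to untreated cells.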

[5] = Therapeutic index, ratio of CC50 for human CEM-GFP cells to IC50 for antiviral activity against HIV-1 NL4-3 infected in human CEM-GFP cells; type: toxicity, cell-based; conditions: read-out: Ratio CC50/IC50
Outline: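 IC50 was determined from p24 ELISA 72 h after 0.5 MOI HIV-1 NL4-3 infection with compound at different concentrations. Therapeutic index = CC50/IC50.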

[6] = tested on: Human immunodeficiency virus 1; assay: Antiviral activity against HIV1 NL4-3 infected in human TZM-bl cells assessed as reduction in viral replication at 100 nM measured at 48 hrs post-infection by steady-glo reporter gene assay relative to control; type: functional; conditions: Human immunodeficiency virus 1, NL4-3, TZM-bl; outline: as §2
[7] = biological target: Human immunodeficiency virus type 1 reverse transcriptase (Human immunodeficiency virus 1) (UniProt Q72547); conditions: 500 nM
[8] = biological target: Protease (Human immunodeficiency virus 1) (UniProt Q9YQ12); assay: Inhibition of HIV-1 protease at 500 nM using synthetic peptide as substrate after 15 mins by fluorimetric based assay
Chain of Protease (Human immunodeficiency virus 1) (Q9YQ12 as listed by the source): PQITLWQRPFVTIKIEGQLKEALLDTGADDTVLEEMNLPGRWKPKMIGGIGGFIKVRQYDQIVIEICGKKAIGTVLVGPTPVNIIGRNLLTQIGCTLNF
Outline: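 Cell-free fluorometric protease kit. HIV-1 protease was diluted in reaction buffer and loaded at 10 nmol/well with or without compound. Indinavir served as positive control, with untreated and DMSO controls. Fluorescence (Ex/Em 330/450 nm) was read 15 min after addition. n = 3.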

[9] = tested on: Human immunodeficiency virus 1; assay: Antiviral activity against HIV1 NL4-3 infected in human TZM-bl cells assessed as reduction in viral replication at 500 nM measured at 48 hrs post-infection by steady-glo reporter gene assay relative to control; type: functional; conditions: Human immunodeficiency virus 1, NL4-3, TZM-bl; outline: as §2

With `O=C(Cc1cc(-c2ccccc2)on1)Nc1ccccc1` the MNTC at 48 h [1] was 1000 nM, the inhibition at 1 µM [2] was 89.1% and the CC50 at 48 h [3] was 23 µM. The IC50 [4] was 0.288 µM and the selectivity ratio [5] was 79.8.

For `CCCNC(=O)Cc1cc(-c2ccccc2)on1`, the MNTC at 48 h [1] was 100 nM and the inhibition at 0.1 µM [6] was 60.9%.

For `Cc1ccnc2c1NC(=O)c1cccnc1N2C1CC1`, the inhibition [7] was “Active”.

`O=C(Cc1cc(-c2ccccc2)on1)Nc1ccc(O)cc1` gave an MNTC at 48 h [1] of 1000 nM and an inhibition at 1 µM [2] of 13.4%.

In the case of `COC(=O)c1ccc(NC(=O)Cc2cc(-c3ccccc3)on2)cc1`, the MNTC at 48 h [1] is reported as 100 nM and the inhibition at 0.1 µM [6] is reported as 27.7%.

With `CC(C)(C)NC(=O)[C@@H]1CN(Cc2cccnc2)CCN1C[C@@H](O)C[C@@H](Cc1ccccc1)C(=O)N[C@H]1c2ccccc2C[C@H]1O` the inhibition [8] was “Active”.

For `Cc1cn([C@H]2C[C@H](N=[N+]=[N-])[C@@H](CO)O2)c(=O)[nH]c1=O` [ZIDOVUDINE], the CC50 at 48 h [3] was 13.9 µM, the IC50 [4] was 0.0127 µM and the selectivity ratio [5] was 1090.

For `O=C(Cc1cc(-c2ccccc2)on1)Nc1ccccc1O`, the MNTC at 48 h [1] was 1000 nM, the inhibition at 1 µM [2] was 94.8% and the CC50 at 48 h [3] was 42.9 µM. The IC50 [4] was 0.253 µM and the selectivity ratio [5] was 170.

`COc1ccc(NC(=O)Cc2cc(-c3ccccc3)on2)cc1` showed an MNTC at 48 h [1] of 1000 nM and an inhibition at 1 µM [2] of 59.6%.

With `O=C(Cc1cc(-c2ccccc2)on1)Nc1ccc(F)cc1` the MNTC at 48 h [1] was 500 nM, the inhibition at 0.5 µM [9] was 85.4% and the CC50 at 48 h [3] was 11.8 µM. The IC50 [4] was 0.0871 µM and the selectivity ratio [5] was 136.
